Source: PubChem BioAssay (Broad Institute)
Only a selection was taken, and hits are over-represented in it overall.
T cruzi growth-1: T. cruzi proliferation inhibition; 77,000 tested, 5.9% active; inhibition, % at 8.34 µM; T. cruzi beta-gal in NIH3T3, GalScreen luminescence, 90 h;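 active = mean inhibition above about 93%, with at least 55% of replicates each passing it, limit read from the data, passing the limit was not always enough; inconclusive = only one of those two conditions holds; inactive = neither condition holds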
KDM4C inh: inhibitors of human demethylase GASC-1 KDM4C. Q9H3R0. GST-KDM4C 2-372, H3K9me3 peptide, LANCE TR-FRET. inhibition, % at 12.5 µM. 96,000 tested, 0.15% active;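 active = mean replicate inhibition above about 25%, with at least 55% of replicates also reaching it, limit read from the data, passing the limit was not always enough; inconclusive = only one of those two conditions met; inactive = neither condition met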
Target sequence (Q9H3R0 2-372 limits assumed): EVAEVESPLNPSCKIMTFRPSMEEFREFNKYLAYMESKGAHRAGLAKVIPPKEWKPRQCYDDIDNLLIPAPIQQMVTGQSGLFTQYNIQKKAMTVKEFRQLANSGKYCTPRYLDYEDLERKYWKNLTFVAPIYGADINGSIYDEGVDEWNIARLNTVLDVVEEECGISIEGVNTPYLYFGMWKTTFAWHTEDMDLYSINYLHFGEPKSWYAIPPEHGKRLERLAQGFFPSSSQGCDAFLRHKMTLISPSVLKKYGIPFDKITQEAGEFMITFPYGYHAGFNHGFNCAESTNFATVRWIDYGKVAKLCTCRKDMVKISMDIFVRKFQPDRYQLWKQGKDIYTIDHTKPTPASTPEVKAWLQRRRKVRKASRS
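System – N-terminal GST-fused human GASC-1 (KDM4C) fragment, residues 2-372 · Input – enzyme final amount 10 nM · Technique – LANCE TR-FRET, Eu antibody, ULight-streptavidin, EDTA, ex 340 nm, em 618/671 nm · Medium – HEPES buffer, pH 7.5, plus ascorbate · Incubation – enzyme reaction 30 min, then detection 60 min, both room temperature · Reagent – H3K9me3 peptide with Fe(II)/2OG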
IDH1 R132H inh: inhibitors of human IDH1 R132H. O75874. IDH1 R132H reductase, diaphorase/resazurin fluorescence, 60 min. inhibition, % at 10 µM. 70,000 tested, 0.18% active. AID 624101; in the data active = inhibition above about 34%; inconclusive = no clear call, values can overlap the other calls; inactive = below about 11%
Target sequence (O75874 whole entry R132H): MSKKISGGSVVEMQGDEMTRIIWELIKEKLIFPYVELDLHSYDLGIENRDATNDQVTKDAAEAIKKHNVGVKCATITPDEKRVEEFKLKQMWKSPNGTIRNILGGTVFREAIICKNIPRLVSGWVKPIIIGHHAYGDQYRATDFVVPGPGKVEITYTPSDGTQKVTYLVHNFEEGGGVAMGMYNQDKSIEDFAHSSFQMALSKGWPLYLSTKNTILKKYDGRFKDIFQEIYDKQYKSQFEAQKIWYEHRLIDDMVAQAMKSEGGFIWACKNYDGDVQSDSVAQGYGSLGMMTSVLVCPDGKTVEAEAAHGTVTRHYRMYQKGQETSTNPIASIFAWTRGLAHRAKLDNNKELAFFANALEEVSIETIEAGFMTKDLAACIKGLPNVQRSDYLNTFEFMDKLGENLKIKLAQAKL
T cruzi growth-2: Trypanosoma cruzi proliferation inhibition | shares compounds with T cruzi growth-1 | T. cruzi beta-gal in NIH3T3, GalScreen luminescence, 90 h | inhibition, % at 8.35 µM | 5,600 tested, 72% active | AID 651739;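 active = mean replicate inhibition above about 95% and at least 55% of replicates individually reaching it, limit read from the data; inconclusive = only one of the two criteria is met; inactive = neither criterion is met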
T cruzi growth-3: blocks T. cruzi growth in NIH3T3 host cells; shares compounds with T cruzi growth-1; T. cruzi beta-gal in NIH3T3, GalScreen luminescence, 90 h; inhibition, % at 2.09 µM; 5,600 tested, 21% active; AID 651740;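 active = mean inhibition above about 95%, with at least 55% of replicates also reaching it, limit read from the data; inconclusive = meets just one of the two conditions; inactive = meets neither condition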
3T3 cytotox: kills mouse NIH/3T3 fibroblasts | shares compounds with T cruzi growth-1 | cytotoxicity (signal decrease), % at 8.35 µM | NIH/3T3 viability, CellTiter-Glo ATP luminescence, 90 h | 5,600 tested, 14% active;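 active = mean signal decrease across replicates above about 35% based on untreated-well scatter, with enough replicates individually passing, limit read from the data; inconclusive = no rule stated though some were filed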
NIH3T3 tox 2: NIH/3T3 (mouse) viability loss | 5,600 tested, 56% active | inhibition, % at 24.9 µM | shares compounds with T cruzi growth-1 | NIH/3T3 viability, CellTiter-Glo ATP luminescence, 90 h;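 active = mean loss of cell viability signal at or above a set limit, and enough replicates individually reaching it; inconclusive = meets only the mean limit or only the replicate share; inactive = meets neither condition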
Of the large screens only hits and unclear results are named; the others gave an inactive call (follow-up assays come after a bar, where shown).

CC(C)C#Cc1ccc([C@H]2[C@@H](CO)N(C(=O)C3CCC3)[C@H]2C#N)cc1	none (no result: IDH1 R132H inh)
C[C@H](O)C#Cc1ccc([C@@H]2[C@H](CO)N3CCCCN(C(=O)Nc4ccccc4)C[C@@H]23)cc1	none (no result: IDH1 R132H inh)
C[C@@H]1CCCCO[C@@H](CN(C)C(=O)NC2CCCCC2)[C@H](C)CN([C@@H](C)CO)C(=O)c2cc(NC(=O)Nc3cccc4ccccc34)ccc2O1	none
C/C=C/c1ccc([C@@H]2[C@@H](CO)N3CCCCN(C(=O)Nc4ccccc4F)C[C@H]23)cc1	none (no result: IDH1 R132H inh)
COCC(=O)Nc1ccc2c(c1)C(=O)N(C)[C@H]1CC[C@H](CC(=O)NCCc3ccncc3)O[C@H]1CO2	none (no result: IDH1 R132H inh)
COC(=O)c1c(NC(=S)NCc2cccnc2)sc(C)c1C	none (no result: T cruzi growth-1, KDM4C inh)
O=C(Nc1ccc(F)cc1)N1CCCCN2[C@H](C1)[C@@H](c1ccc(-c3ccccc3F)cc1)[C@@H]2CO	none (no result: KDM4C inh, IDH1 R132H inh)
C[C@H]1CN([C@@H](C)CO)S(=O)(=O)c2ccc(-c3cccc(F)c3)cc2O[C@@H]1CN(C)C(=O)Nc1cc(F)ccc1F	T cruzi growth-1 112 | T cruzi growth-2 106 | T cruzi growth-3 inactive | 3T3 cytotox 43 | NIH3T3 tox 2 86
C[C@@H]1CN([C@@H](C)CO)S(=O)(=O)c2ccc(-c3ccc(C#N)cc3)cc2O[C@H]1CN(C)C(=O)Nc1cc(F)ccc1F	none (no result: IDH1 R132H inh)
O=C(C[C@H]1CC[C@@H]2[C@H](COC[C@H](O)CN2Cc2ccccc2)O1)NCCc1ccccc1	none (no result: IDH1 R132H inh)
O=C(Nc1ccccc1)N1CCCCN2[C@H](CO)[C@@H](c3ccc(-c4ccncc4)cc3)[C@@H]2C1	none (no result: IDH1 R132H inh)
C[C@H](CO)N1C[C@H](C)[C@@H](CN(C)C(=O)C2CCCCC2)Oc2ncc(C#Cc3cccc(F)c3)cc2C1=O	T cruzi growth-1 117.3 (no result: IDH1 R132H inh) | T cruzi growth-2 103.9 | T cruzi growth-3 inactive | 3T3 cytotox inactive | NIH3T3 tox 2 76.9
O=C(Nc1cccc(F)c1)N1CCCCN2[C@H](CO)[C@H](c3ccc(-c4ccccc4F)cc3)[C@H]2C1	T cruzi growth-1 101.3 (no result: IDH1 R132H inh) | T cruzi growth-2 104.3 | T cruzi growth-3 111.7 | 3T3 cytotox 117.1 | NIH3T3 tox 2 104.4
C[C@@H]1CN([C@@H](C)CO)C(=O)c2cc(NC(=O)NC3CCCCC3)ccc2O[C@@H](C)CCCCO[C@H]1CN(C)C(=O)Nc1cccc2ccccc12	none (no result: IDH1 R132H inh)
C[C@@H]1CN([C@@H](C)CO)C(=O)c2cc(C#CC3CCCC3)cnc2O[C@@H]1CN(C)C(=O)C1CCCCC1	none
O=C(Nc1cc(F)ccc1F)N1CCCCN2[C@H](CO)[C@H](c3ccc(-c4cccnc4)cc3)[C@H]2C1	T cruzi growth-1 104 (no result: IDH1 R132H inh) | T cruzi growth-2 101 | T cruzi growth-3 inactive | 3T3 cytotox inactive | NIH3T3 tox 2 inconclusive
N#C[C@H]1[C@@H](c2ccc(C#Cc3ccc(F)cc3)cc2)[C@H](CO)N1C(=O)C1CC1	none (no result: IDH1 R132H inh)
Cc1ccc(S(=O)(=O)Nc2ccc3c(c2)C(=O)N([C@@H](C)CO)C[C@H](C)[C@@H](CN(C)C(=O)Nc2cccc4ccccc24)OCCCC[C@H](C)O3)cc1	none
N#Cc1ccc(-c2ccc([C@@H]3[C@@H](CO)N4CCCCN(S(=O)(=O)c5ccccc5)C[C@H]34)cc2)cc1	none (no result: IDH1 R132H inh)
C[C@@H]1CCCCO[C@H](CN(C)C(=O)Nc2cccc3ccccc23)[C@@H](C)CN([C@@H](C)CO)C(=O)c2cc(NC(=O)c3ccccc3)ccc2O1	T cruzi growth-1 inconclusive (no result: IDH1 R132H inh) | T cruzi growth-2 107 | T cruzi growth-3 inactive | 3T3 cytotox inactive | NIH3T3 tox 2 36
Cc1ccc(S(=O)(=O)Nc2ccc3c(c2)C(=O)N([C@@H](C)CO)C[C@@H](C)[C@@H](CN(C)S(=O)(=O)c2ccccc2)OCCCC[C@@H](C)O3)cc1	T cruzi growth-1 107.5 | T cruzi growth-2 110.0 | T cruzi growth-3 inactive | 3T3 cytotox inactive | NIH3T3 tox 2 inactive
N#C[C@H]1[C@H](c2ccc(C#CCC3CCCC3)cc2)[C@@H](CO)N1C(=O)CN1CCOCC1	none (no result: IDH1 R132H inh)
C[C@H]1CN([C@@H](C)CO)C(=O)c2cc(/C=C/c3ccccc3)cnc2O[C@H]1CN(C)S(=O)(=O)c1ccccc1F	none
CCCN1C[C@H](C)[C@H](OC)CN(C)C(=O)c2ccc(NS(=O)(=O)c3cn(C)cn3)cc2OC[C@@H]1C	none
CC(NS(=O)(=O)c1ccc(Br)cc1)C(=O)Nc1cccc([N+](=O)[O-])c1 (centres undefined)	none (no result: T cruzi growth-1, KDM4C inh)
C[C@H](CO)N1C[C@H](C)[C@H](CN(C)C(=O)Nc2ccc(F)cc2)Oc2c(NC(=O)Nc3cccc4ccccc34)cccc2C1=O	T cruzi growth-1 inconclusive | T cruzi growth-2 109.3 | T cruzi growth-3 inactive | 3T3 cytotox 36.8 | NIH3T3 tox 2 94.8
CC(C)CC#Cc1ccc2c(c1)O[C@H](CN(C)C(=O)C1CCCCC1)[C@H](C)CN([C@@H](C)CO)S2(=O)=O	T cruzi growth-1 112 | T cruzi growth-2 102 | T cruzi growth-3 103 | 3T3 cytotox inactive | NIH3T3 tox 2 104
C/C=C/c1ccc2c(c1)O[C@@H](CN(C)S(=O)(=O)c1ccc(C)cc1)[C@@H](C)CN([C@@H](C)CO)S2(=O)=O	T cruzi growth-1 98 | T cruzi growth-2 108 | T cruzi growth-3 inactive | 3T3 cytotox inactive | NIH3T3 tox 2 43
CN1c2ccc(-c3cccc(C#N)c3)cc2[C@@H]2[C@@H](CCN2C(=O)Nc2cc(F)ccc2F)[C@@H]1CO	T cruzi growth-1 inconclusive (no result: IDH1 R132H inh) | T cruzi growth-2 100 | T cruzi growth-3 inactive | 3T3 cytotox inactive | NIH3T3 tox 2 inactive
CCCN(C)C[C@@H]1Oc2cc(C#Cc3cccc(F)c3)ccc2S(=O)(=O)N([C@@H](C)CO)C[C@H]1C	T cruzi growth-1 116 | T cruzi growth-2 110 | T cruzi growth-3 inactive | 3T3 cytotox inactive | NIH3T3 tox 2 104
O=C(C[C@@H]1CC[C@@H]2[C@H](COC[C@H](O)CN2Cc2ccccc2)O1)N1CCOCC1	none (no result: IDH1 R132H inh)
CN(C)C(=O)c1ccc(-c2ccc3c(c2)[C@@H]2[C@@H](CCN2C(=O)c2ccccn2)[C@@H](CO)N3)cc1	none (no result: IDH1 R132H inh)
O=C(Nc1ccccc1)N1CCCCN2[C@@H](CO)[C@H](c3ccc(-c4ccccc4F)cc3)[C@@H]2C1	none (no result: IDH1 R132H inh)
COC(=O)C[C@@H]1C[C@H]2c3cc(NC(=O)C4CCOCC4)ccc3O[C@H]2[C@H](CO)O1	none
